Data set [1] in a line: folding enthalpy; higher = less favourable; fluorescence melt of hairpins on a sequencing array, two-state fit. The settings on record: sodium 0.088 M. A digest of the protocol: (§1)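 Melting temperature and folding enthalpy were derived from bootstrapped two-state fits. The fitted temperatures were raised by 9.35 °C to agree with UV melts, and four replicates were combined by inverse variance. The underlying data were Cy3 fluorescence images of library hairpins, with annealed Cy3 and quencher oligos, on a sequenced MiSeq flow cell in 50 mM Na-HEPES pH 8.0, 25 mM NaCl, taken in 2.5 °C steps up to 60 °C, normalised to pre-quench Cy3 and to control constructs.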

Data set [2] is described as follows: melting temperature; fluorescence melt of hairpins on a sequencing array, two-state fit, raised by 9.35 °C to match UV melts. As to conditions: sodium 0.088 M. The method in brief: as §1

Take GCCGTGCGAAAGCATTGC ((..(((....)))..)): in data set [1], the folding enthalpy is -12.6 kcal/mol. For the same sequence, the Tm in data set [2] came out at 43.2 °C.
For GCCGTGCGAAAGCGGGGC (((..((....))..))), in that order: -34.8 kcal/mol and 67.3 °C.
For GCCGTGGGAAACCATGGC (((.(((....))).))), in that order: -43.5 kcal/mol and 59.4 °C.
The like results for GCCGTGGGAAACTGCGGC ((((..(....)..)))) were, in that order, -28.5 kcal/mol and 53.9 °C.
In the case of GCCGTTGCGAAAGCAGGC (((..(((....)))))), in data set [1], the folding enthalpy is -31.7 kcal/mol. In addition, the Tm in data set [2] is 62.3 °C.
As to GCCGTTGGAAACAACGAC (.(((((....))))).), the folding enthalpy in data set [1] was -16.9 kcal/mol. Besides, the Tm in data set [2] came to 46.2 °C.
For GCCTAACCGAAAGGTGGC (((..(((....)))))), in data set [1], the folding enthalpy was -23.2 kcal/mol. Moreover, the Tm in data set [2] is 53.2 °C.
Take GCCTACCCGAAAGGGGGC (((..(((....)))))): the folding enthalpy in data set [1] is -17.3 kcal/mol. For the same sequence, the Tm in data set [2] is 52.4 °C.
Regarding GCCTACCGAAAGGTCGGC (((.(((....))).))), the folding enthalpy in data set [1] is -39.7 kcal/mol. Further, the Tm in data set [2] stood at 56.5 °C.
With GCCTACGAAAGTACAGGC ((((((....)))..))), the folding enthalpy in data set [1] was -30.7 kcal/mol. Moreover, the Tm in data set [2] stood at 47.7 °C.
For GCCTACGAAAGTACCGGC ((((((....)))..))), in data set [1], the folding enthalpy is -25.6 kcal/mol. The Tm in data set [2] is 36.9 °C.
For GCCTACGAAAGTACGGGC ((((((....)))..))), in that order: -27.2 kcal/mol and 46.3 °C.
For GCCTACGAAAGTACTGGC ((((((....)))..))), in that order: -24.4 kcal/mol and 40.2 °C.
With GCCTACGAAAGTATAGGC ((((((....)))..))), the folding enthalpy in data set [1] is -25.5 kcal/mol. Besides, in data set [2], the Tm worked out at 49.3 °C.
The like results for GCCTACGGAAACGTAGAC (.(((((....))))).) were, in that order, -18.1 kcal/mol and 41.8 °C.
With GCCTAGCGAAAGCAAGGC ((((.((....)).)))), in data set [1], the folding enthalpy was -29.3 kcal/mol. Besides, in data set [2], the Tm was 67.2 °C.
The like results for GCCTAGCGAAAGCGCGGC (((..((....))..))) were, in that order, -18.5 kcal/mol and 61.9 °C.
With GCCTAGCGAAAGCTATGC ((.((((....)))).)), the folding enthalpy in data set [1] was -23.6 kcal/mol. The Tm in data set [2] is 46.2 °C.
As to GCCTAGGGAAACTTGGGC (((.(.(....).).))), in data set [1], the folding enthalpy was -28.3 kcal/mol. Besides, the Tm in data set [2] stood at 36.7 °C.
Take GCCTAGTCGAAAGACGGC (((..(((....)))))): the folding enthalpy in data set [1] was -21 kcal/mol. For the same sequence, in data set [2], the Tm came out at 51.6 °C.
For GCCTATCCGAAAGGAGGC (((..(((....)))))), in that order: -20.7 kcal/mol and 47.3 °C.
The like results for GCCTCAACGAAAGTTGGC (((..(((....)))))) were, in that order, -12.4 kcal/mol and 42.9 °C.
Consider GCCTCACGAAAGTGCGGC (((.(((....))).))), for which the folding enthalpy in data set [1] is -43.1 kcal/mol. Moreover, in data set [2], the Tm is 57.7 °C.
The like results for GCCTCACGAAAGTGGGC (((.(((....)))))) were, in that order, -33.4 kcal/mol and 58.6 °C.
For GCCTCAGGAAACTAAGGC ((((.((....)).)))), in data set [1], the folding enthalpy was -27.7 kcal/mol. Besides, in data set [2], the Tm is 37.6 °C.
The like results for GCCTCCACGAAAGTGGGC (((..(((....)))))) were, in that order, -7.76 kcal/mol and 46.9 °C.
The like results for GCCTCCCGAAAGGGGGC (((.(((....)))))) were, in that order, -27.1 kcal/mol and 67.7 °C.
For GCCTCCGAAAGGAACGGC ((((((....)))..))), the folding enthalpy in data set [1] was -25.3 kcal/mol. The Tm in data set [2] turned out to be 46.9 °C.
For GCCTCCGAAAGGAAGGGC ((((((....)))..))), in that order: -22.3 kcal/mol and 50.2 °C.
For GCCTCCGAAAGGACAGGC ((((((....)))..))), in that order: -36.5 kcal/mol and 49.8 °C.
For GCCTCCGAAAGGACGGGC ((((((....)))..))), in that order: -24.5 kcal/mol and 48.6 °C.
Turning to GCCTCCGAAAGGACTGGC ((((((....)))..))), the folding enthalpy in data set [1] was -27.8 kcal/mol. The Tm in data set [2] was 44.4 °C.
GCCTCCGAAAGGATCGGC ((((((....)))..))): the folding enthalpy in data set [1] was -24.2 kcal/mol. The Tm in data set [2] was 45.3 °C.
For GCCTCCGGAAACGAAGGC ((((.((....)).)))), in that order: -28.3 kcal/mol and 48.8 °C.
For GCCTCCGGAAACGGAAGC ((.((((....)))).)), in that order: -22.7 kcal/mol and 45.9 °C.
Turning to GCCTCGCGAAAGCAACGC ((.(.((....)).).)), the folding enthalpy in data set [1] was -5.96 kcal/mol. For the same sequence, in data set [2], the Tm was 23.4 °C.

The values above are taken from the array DNA melting data of Ke et al. (doi:10.1101/2024.01.08.574731).
